From ChEMBL document CHEMBL4706672 (J Med Chem, 2021)
Calls of active or inactive are those of the source. The rule behind the calls is not given here.

Key:
[1] = Upregulation of HMGCR protein levels in human BxPC-3 cells incubated for 16 hrs by proteomic analysis; assay type: functional
Procedure, shortened: (§1)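 BxPC-3 cells exposed 16 h in triplicate (control, PROTAC) or duplicate (other arms); lysed in RIPA at 4 °C, 75 μg protein per sample. Reduced with DTT (1 h, 55 °C), alkylated with 2-chloroacetamide, acetone-precipitated, trypsin-digested overnight at 37 °C, TMT 10plex labelled, relative quantitation by LC-tandem MS.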

[2] = molecular target: Protein cereblon/Eukaryotic peptide chain release factor GTP-binding subunit ERF3A (Homo sapiens) (UniProt Q96SW2+P15170); test: Protac activity at CRBN/GSPT in human BxPC-3 cells assessed as degradation of GSPT at 1 to 3 uM incubated for 16 hrs by western blot analysis; assay type: cell-based; conditions: dose 1-3 µM
Procedure, shortened: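 BxPC-3 cells were treated with compound for 16 h, then lysed and immunoblotted for GSPT (1:1000) alongside GAPDH. Detection used fluorescent secondary antibodies on an Odyssey imager, and bands were quantified by densitometry.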

[3] = test system: MIA PaCa-2; test: Effect on NQO1 expression in human MIA PaCa-2 cells at […] to 1 uM incubated for 16 hrs by western blot analysis; assay type: functional, cell-based; conditions: dose 0.5-1 µM
Procedure, shortened: (§2)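 Cells were seeded in 6-well plates (BxPC-3 500 × 10^3, MIA PaCa-2 200 × 10^3 cells/well) and exposed to compound for 16 h. Lysis was at 4 °C by sonication in Tris/NaCl/Triton/SDS buffer, pH 7.4, with protease and phosphatase inhibitors. Lysates were run on SDS-PAGE, transferred to PVDF and probed for STAT3, pSTAT3 and NQO1 with GAPDH as loading control. Immunoblots were imaged on an Odyssey system.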

[4] = Selectivity index, ratio of IC50 for antiproliferative activity against human HEK293 cell by MTT assay to IC50 for inhibition of IL-6 induced STAT3 transcription in human HEK293 cells
Procedure, shortened: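 HEK-293 cells carrying an SIE-luc2P STAT3 reporter, seeded 10,000/well, stimulated with IL6 at 100 ng/ml for 24 h, then given compound for 24 h; luciferase reagent added and luminescence read after 5 min. A parallel 24 h MTT assay was run in the same cells. Mean ± SD of three independent experiments.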

[5] = molecular target: Signal transducer and activator of transcription 3 (Homo sapiens) (UniProt P40763); test: Inhibition of STAT3 phosphorylation in human BxPC-3 cells at 1 uM after 16 hrs by western blot analysis; assay type: cell-based; procedure, shortened: as §2
[6] = molecular target: Protein cereblon/Signal transducer and activator of transcription 3 (Homo sapiens, UniProt P40763+Q96SW2); test: Protac activity at CRBN/STAT3 in human BxPC-3 cells assessed as decrease in STAT3 expression level at 5 uM after 16 hrs by western blot analysis; assay type: cell-based
Procedure, shortened: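 BxPC-3 cells seeded at 500 × 10^3 per well in 6-well plates, treated 16 h. Sonication lysis at 4 °C in Tris/NaCl/Triton/SDS buffer pH 7.4 with protease and phosphatase inhibitors, BCA protein assay, SDS-PAGE, PVDF transfer. Probed for STAT3, pSTAT3 and NQO1 with GAPDH loading control; fluorescent secondary detection.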

[7] = molecular target: Protein cereblon/E3 ubiquitin-protein ligase DTX3L (Homo sapiens) (UniProt Q96SW2+Q8TDB6); test: Protac activity at CRBN/DTX3L in human BxPC-3 cells assessed as DTX3L degradation incubated for 16 hrs by proteomic analysis; assay type: cell-based
Chain of Protein cereblon/E3 ubiquitin-protein ligase DTX3L (Homo sapiens) (Q96SW2 whole entry, looked up, other chains not shown): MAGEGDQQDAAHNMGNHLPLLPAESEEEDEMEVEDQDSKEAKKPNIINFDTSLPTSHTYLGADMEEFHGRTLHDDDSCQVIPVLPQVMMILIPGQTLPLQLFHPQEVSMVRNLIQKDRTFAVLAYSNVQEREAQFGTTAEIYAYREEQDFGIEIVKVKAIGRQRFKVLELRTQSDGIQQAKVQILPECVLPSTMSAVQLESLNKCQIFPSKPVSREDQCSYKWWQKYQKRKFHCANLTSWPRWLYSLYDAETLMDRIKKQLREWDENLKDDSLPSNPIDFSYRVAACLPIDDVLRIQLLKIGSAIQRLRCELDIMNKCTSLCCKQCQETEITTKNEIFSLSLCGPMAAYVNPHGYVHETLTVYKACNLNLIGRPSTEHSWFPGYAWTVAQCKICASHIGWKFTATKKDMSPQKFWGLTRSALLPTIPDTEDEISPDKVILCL
Procedure, shortened: (§3)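 TMT 10plex proteomics. […] Samples (75 μg) were reduced with DTT, alkylated with 2-chloroacetamide, acetone-precipitated, trypsin-digested overnight at 37 °C and TMT-labeled for LC-MS/MS relative quantitation.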

[8] = test system: BXPC-3; test: Inhibition of colony formation in human BxPC-3 cells assessed as reduction in colony formation at 0.06 to 0.5 uM incubated for 7 to 10 days in presence of NQO1 inhibitor dicoumarol; conditions: dose 0.06-0.5 µM
[9] = Upregulation of GDF15 protein levels in human BxPC-3 cells incubated for 16 hrs by proteomic analysis; assay type: functional; procedure, shortened: as §1
[10] = molecular target: Protein cereblon/Protein PRRC2B (Homo sapiens) (UniProt Q96SW2+Q5JSZ5); test: Protac activity at CRBN/PRRC2B in human BxPC-3 cells assessed as PRRC2B degradation incubated for 16 hrs by proteomic analysis; assay type: cell-based; procedure, shortened: as §3
Chain of Protein cereblon/Protein PRRC2B (Homo sapiens) (Q5JSZ5 whole entry, looked up): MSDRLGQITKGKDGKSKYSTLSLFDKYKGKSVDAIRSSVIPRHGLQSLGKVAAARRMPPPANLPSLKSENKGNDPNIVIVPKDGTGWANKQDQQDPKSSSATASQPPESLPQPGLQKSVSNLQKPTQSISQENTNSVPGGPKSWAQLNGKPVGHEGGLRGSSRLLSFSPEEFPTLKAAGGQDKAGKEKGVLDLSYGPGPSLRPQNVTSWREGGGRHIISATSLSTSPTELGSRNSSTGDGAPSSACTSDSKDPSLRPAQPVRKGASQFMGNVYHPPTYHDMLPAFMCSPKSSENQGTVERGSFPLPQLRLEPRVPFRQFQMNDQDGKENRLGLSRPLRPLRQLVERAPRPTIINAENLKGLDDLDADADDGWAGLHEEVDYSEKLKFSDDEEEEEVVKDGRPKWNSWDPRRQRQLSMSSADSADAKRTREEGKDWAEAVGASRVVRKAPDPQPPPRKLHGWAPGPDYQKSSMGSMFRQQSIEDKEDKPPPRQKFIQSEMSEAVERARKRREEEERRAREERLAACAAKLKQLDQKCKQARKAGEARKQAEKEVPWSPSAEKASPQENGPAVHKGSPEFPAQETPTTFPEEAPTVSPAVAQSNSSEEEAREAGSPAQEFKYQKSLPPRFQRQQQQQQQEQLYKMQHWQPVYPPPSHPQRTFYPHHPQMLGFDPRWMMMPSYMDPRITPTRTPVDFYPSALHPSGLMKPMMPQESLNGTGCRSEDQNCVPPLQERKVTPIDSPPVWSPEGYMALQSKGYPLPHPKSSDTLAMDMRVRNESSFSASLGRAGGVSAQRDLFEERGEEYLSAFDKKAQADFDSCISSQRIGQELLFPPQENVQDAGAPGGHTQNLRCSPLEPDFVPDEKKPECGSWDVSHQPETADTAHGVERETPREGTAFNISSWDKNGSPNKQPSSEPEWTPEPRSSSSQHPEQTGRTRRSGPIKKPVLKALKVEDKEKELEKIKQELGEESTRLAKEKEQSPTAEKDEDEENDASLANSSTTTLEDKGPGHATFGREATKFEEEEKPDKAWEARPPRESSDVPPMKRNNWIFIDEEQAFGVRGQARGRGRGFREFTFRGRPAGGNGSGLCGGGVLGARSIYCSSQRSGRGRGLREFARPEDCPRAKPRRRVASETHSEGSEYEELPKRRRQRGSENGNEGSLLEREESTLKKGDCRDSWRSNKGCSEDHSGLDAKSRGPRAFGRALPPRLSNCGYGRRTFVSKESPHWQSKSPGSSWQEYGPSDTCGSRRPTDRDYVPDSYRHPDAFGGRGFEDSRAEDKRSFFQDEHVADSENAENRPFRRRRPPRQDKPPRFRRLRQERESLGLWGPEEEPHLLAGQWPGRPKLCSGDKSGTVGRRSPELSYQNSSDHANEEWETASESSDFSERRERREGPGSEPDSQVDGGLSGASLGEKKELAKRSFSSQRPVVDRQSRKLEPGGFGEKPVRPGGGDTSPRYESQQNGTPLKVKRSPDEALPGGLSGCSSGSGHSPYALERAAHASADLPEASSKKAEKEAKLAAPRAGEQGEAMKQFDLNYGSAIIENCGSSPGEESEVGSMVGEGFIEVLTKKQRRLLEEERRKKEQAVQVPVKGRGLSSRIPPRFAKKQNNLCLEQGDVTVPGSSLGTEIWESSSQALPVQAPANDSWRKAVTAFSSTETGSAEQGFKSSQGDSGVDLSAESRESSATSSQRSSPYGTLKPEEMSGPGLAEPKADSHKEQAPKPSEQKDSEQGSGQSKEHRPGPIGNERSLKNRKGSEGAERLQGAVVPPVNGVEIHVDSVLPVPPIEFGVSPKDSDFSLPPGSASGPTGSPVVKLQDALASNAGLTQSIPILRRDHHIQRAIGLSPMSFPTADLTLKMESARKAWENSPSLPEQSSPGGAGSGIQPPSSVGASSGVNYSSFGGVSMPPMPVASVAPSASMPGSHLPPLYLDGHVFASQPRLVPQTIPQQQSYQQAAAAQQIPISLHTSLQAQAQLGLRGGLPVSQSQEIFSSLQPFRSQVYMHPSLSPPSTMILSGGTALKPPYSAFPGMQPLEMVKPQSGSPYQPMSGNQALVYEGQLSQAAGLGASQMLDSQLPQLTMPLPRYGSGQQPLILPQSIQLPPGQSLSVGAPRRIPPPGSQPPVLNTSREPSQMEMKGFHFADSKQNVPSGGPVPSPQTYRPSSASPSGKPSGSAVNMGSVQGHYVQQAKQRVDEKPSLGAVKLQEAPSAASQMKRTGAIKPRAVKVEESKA
Chain of Protein cereblon/Protein PRRC2B (Homo sapiens) (Q96SW2 whole entry, looked up): as the sequence (Q96SW2 whole entry, looked up, other chains not shown) above

[11] = Upregulation of AKR1C2 protein levels in human BxPC-3 cells incubated for 16 hrs by proteomic analysis; assay type: functional; procedure, shortened: as §1
[12] = molecular target: Protein cereblon/Protein FAM3C (Homo sapiens) (UniProt Q96SW2+Q92520); test: Protac activity at CRBN/FAM3C in human BxPC-3 cells assessed as FAM3C degradation incubated for 16 hrs by proteomic analysis; assay type: cell-based; procedure, shortened: as §3
[13] = molecular target: Protein cereblon/Ubiquitin carboxyl-terminal hydrolase 8 (Homo sapiens) (UniProt P40818+Q96SW2); test: Protac activity at CRBN/USP8 in human BxPC-3 cells assessed as USP8 degradation incubated for 16 hrs by proteomic analysis; assay type: cell-based; procedure, shortened: as §1
[14] = Upregulation of MPV17 protein levels in human BxPC-3 cells incubated for 16 hrs by proteomic analysis; assay type: functional; procedure, shortened: as §1
[15] = molecular target: T1, Protein cereblon/E3 ubiquitin-protein ligase ZFP91 (Homo sapiens, UniProt Q96SW2+Q96JP5); test: Protac activity at CRBN/ZFP91 in human BxPC-3 cells assessed as induction of ZF91 degradation incubated for 16 hrs by western blot analysis; assay type: cell-based
Procedure, shortened: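 BxPC-3 cells treated for 4, 16 or 24 h across a concentration series. ZFP91 immunoblotted against GAPDH; bands quantified by densitometry, DC50 calculated from dose-response curves of the densitometry.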

[16] = molecular target: T1, Protein cereblon/E3 ubiquitin-protein ligase ZFP91; test: Protac activity at CRBN/ZFP91 in human BxPC-3 cells assessed as ZF91 protein degradation at 1 uM incubated for 16 hrs in presence of proteasome inhibitor carfilzomib by western blot analysis; assay type: cell-based
Procedure, shortened: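 BxPC-3 cells pretreated 1 h with carfilzomib at 1 μM, then exposed 16 h. Lysates blotted for ZFP91 with GAPDH control; bands quantified by densitometry.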
Target sequence in this assay (Q96JP5 2-570 partner limits assumed): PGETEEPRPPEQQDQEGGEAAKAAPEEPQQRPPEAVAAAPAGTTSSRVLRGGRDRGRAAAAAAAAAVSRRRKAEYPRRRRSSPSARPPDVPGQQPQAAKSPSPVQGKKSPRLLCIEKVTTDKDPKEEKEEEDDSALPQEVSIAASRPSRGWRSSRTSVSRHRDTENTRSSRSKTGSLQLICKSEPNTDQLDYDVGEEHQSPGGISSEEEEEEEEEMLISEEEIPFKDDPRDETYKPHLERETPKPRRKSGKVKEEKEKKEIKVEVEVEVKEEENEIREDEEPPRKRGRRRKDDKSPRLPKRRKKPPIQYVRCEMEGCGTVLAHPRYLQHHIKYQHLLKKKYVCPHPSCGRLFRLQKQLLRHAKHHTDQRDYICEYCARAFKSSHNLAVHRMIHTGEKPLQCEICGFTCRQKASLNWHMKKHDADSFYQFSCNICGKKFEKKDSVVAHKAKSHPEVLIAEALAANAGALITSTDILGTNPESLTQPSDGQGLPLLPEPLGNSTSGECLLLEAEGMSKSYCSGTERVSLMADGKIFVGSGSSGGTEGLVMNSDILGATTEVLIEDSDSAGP
Target sequence in this assay (Q96SW2 whole entry): as the sequence (Q96SW2 whole entry, looked up, other chains not shown) above

[17] = molecular target: T1, Protein cereblon/E3 ubiquitin-protein ligase ZFP91; test: Protac activity at CRBN/ZFP91 in human BxPC-3 cells assessed as degradation of ZFP91 at 0.5 uM incubated for 16 hrs in presence of napabucasin by western blot analysis; assay type: cell-based
Procedure, shortened: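 Whole-cell lysates immunoblotted for ZFP91, GAPDH reference, densitometric quantification.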
Target sequence in this assay (Q96JP5 2-570 partner limits assumed): as the sequence (Q96JP5 2-570 partner limits assumed) above
Target sequence in this assay (Q96SW2 whole entry): as the sequence (Q96SW2 whole entry, looked up, other chains not shown) above

[18] = molecular target: T1, Protein cereblon/E3 ubiquitin-protein ligase ZFP91; test: Protac activity at CRBN/ZFP91 in human MIA PaCa-2 cells assessed as ZF91 protein degradation at 0.1 to 0.5 uM incubated for 16 hrs in presence of proteasome inhibitor carfilzomib by western blot analysis; assay type: cell-based; conditions: dose 0.1-0.5 µM
Target sequence in this assay (Q96JP5 2-570 partner limits assumed): as the sequence (Q96JP5 2-570 partner limits assumed) above
Target sequence in this assay (Q96SW2 whole entry): as the sequence (Q96SW2 whole entry, looked up, other chains not shown) above

[19] = Upregulation of Arx protein levels in human BxPC-3 cells incubated for 16 hrs by proteomic analysis; assay type: functional; procedure, shortened: as §1
[20] = molecular target: Protein cereblon/Cystatin-C (Homo sapiens) (UniProt P01034+Q96SW2); test: Protac activity at CRBN/CST3 in human BxPC-3 cells assessed as CST3 degradation incubated for 16 hrs by proteomic analysis; assay type: cell-based; procedure, shortened: as §3
Chain of Protein cereblon/Cystatin-C (Homo sapiens) (P01034 whole entry, looked up): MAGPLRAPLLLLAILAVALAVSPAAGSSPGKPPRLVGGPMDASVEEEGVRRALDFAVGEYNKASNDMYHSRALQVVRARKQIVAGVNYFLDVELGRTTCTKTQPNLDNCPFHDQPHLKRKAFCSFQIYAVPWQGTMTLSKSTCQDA
Chain of Protein cereblon/Cystatin-C (Homo sapiens) (Q96SW2 whole entry, looked up): as the sequence (Q96SW2 whole entry, looked up, other chains not shown) above

[21] = Upregulation of RND3 protein levels in human BxPC-3 cells incubated for 16 hrs by proteomic analysis; assay type: functional; procedure, shortened: as §1

Activity [2]: inactive
inhibition [5]: Active
Activity [6]: Active
log2FC [7]: -0.96
log2FC [10]: -0.63
log2FC [12]: -0.73
log2FC [13]: -0.59
DC50 [15]: 80 nM
Activity [16]: inactive
Activity [17]: Active
Activity [18]: inactive
log2FC [20]: -0.81
SMILES: O=C1CCC(N2C(=O)c3cccc(NCCCCCC4CCN(CCNC(=O)c5cc6c(o5)C(=O)c5ccccc5C6=O)CC4)c3C2=O)C(=O)N1 (stereo unspecified)
log2FC [1]: 0.83
Activity [3]: inactive
Ratio IC50 [4]: 7
inhibition [8]: Active
log2FC [9]: 0.69
log2FC [11]: 0.6
log2FC [14]: 0.66
log2FC [19]: 1.54
log2FC [21]: 0.98
